Paper PMC8752318 (Nano Today, 2022)

What was measured:
[1] = test system: STING-dependent IRF3; settings: ref [44]; cited from earlier work
[2] = test system: SARS-CoV-2 B.1.617.2 pseudovirus; settings: in vivo, ip
[3] = test system: SARS-CoV-2 B.1.351 pseudovirus; settings: in vivo, ip
[4] = test system: IKBKE kinase-dependent activity of IRF3; settings: ref [44]; cited from earlier work
[5] = naked amantadine; ref [33], [54], [55]; cited from earlier work
[6] = test system: animal model; settings: repeated injections with high dose; ref [28]; cited from earlier work
[7] = naked amantadine; ref [33], [54], [55]; cited from earlier work; remark: listed apart in the source
[8] = test system: SARS-CoV-2 infection and symptomatology; settings: in vivo; cited from earlier work
[9] = test system: immunoregulatory cytokines such as interferons and tumor necrosis factors; settings: in vivo and in vitro, ref [29], [30], [31], [32]; cited from earlier work
[10] = test system: DC 2.4 cells; experiment: DC 2.4 activation by flow cytometry; assay type: cell-based; settings: 10 μg/mL, 24 h
Procedure, shortened: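 DC 2.4 cells (1 × 10^6 per well) were cultured 12 h, then exposed to 10 μg test compound or tetrapeptide for 24 h. Staining used DAPI live/dead for viability, anti-CD40 and anti-CD86 for maturation, and anti-IL-4 and anti-TNF-α for function. At least 50,000 cells per sample were read by flow cytometry.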

[11] = test system: RIG-I-like receptor (RLR) signaling pathway; experiment: Transcriptome sequencing analysis of lymph node immune cells; assay type: in vivo, Balb/c mice; settings: WGCNA; AAS (Fig. 4g) or naked amantadine (Fig S7)
[12] = test system: DC 2.4 cells; experiment: Cellular uptake inhibition; assay type: cell-based; settings: read-out: inhibition rate of AAS uptake by DCs
Procedure, shortened: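 DC 2.4 cells were grown in DMEM with 10% FBS and penicillin/streptomycin at 37 °C, 5% CO2, then seeded at 5 × 10^5 per well for 24 h. Cells were pretreated 1 h with 5 μM cytochalasin B or cytochalasin D, then given 5 μg Cy5-labelled AAS for 2 h. They were washed in PBS/2% FBS, fixed in 2% paraformaldehyde for 10 min, and Cy5 uptake was read by flow cytometry.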

CCn1c(-c2nonc2N)nc2c(C#CC(C)(C)O)ncc(OC[C@H]3CCCNC3)c21 [GSK690693]
inhibition of STING-dependent IRF3 activation [1]: inhibit the activation of STING-dependent IRF3
decrease of neutralizing antibody against B.1.617.2 vs AAS+RBD group [2]: 6 fold
decrease of neutralizing antibody against B.1.351 vs AAS+RBD group [3]: 7 fold
inhibition of IKBKE kinase-dependent activity of IRF3 (GSK690693) [4]: inhibit the IKBKE kinase-dependent activity of IRF3

NC12CC3CC(CC(C3)C1)C2 [amantadine]
water solubility [5]: unsatisfactory water solubility
adverse reactions [6]: not observed
half-life period in vivo [7]: short half-life period
prevention of SARS-CoV-2 infection and symptomatology [8]: can prevent SARS-CoV-2 infection and symptomatology
secretion of immunoregulatory cytokines [9]: increase the secretion of multiple immunoregulatory cytokines
immunostimulation activity against immune cells [10]: possesses the immunostimulation activity
protein-protein interaction (PPI) network key genes [11]: three RLR signaling pathway-related genes (Oasl2, RIG-I and IRF3) located in the central position

C=C1[C@@H](C)[C@H]2[C@H](Cc3ccccc3)NC(=O)[C@]23OC(=O)/C=C/[C@H](O)CCC[C@@H](C)C/C=C/[C@H]3[C@@H]1O [cytochalasin B]
inhibition at 5 µM [12]: 11.7%

C=C1[C@@H](C)[C@H]2[C@H](Cc3ccccc3)NC(=O)[C@]23[C@H](OC(C)=O)/C=C/[C@@](C)(O)C(=O)[C@@H](C)C/C=C/[C@H]3[C@@H]1O [cytochalasin D]
inhibition at 5 µM [12]: 46%

CN(C)c1ccc(C(=C2C=CC(=[N+](C)C)C=C2)c2ccccc2)cc1.CN(C)c1ccc(C(=C2C=CC(=[N+](C)C)C=C2)c2ccccc2)cc1.O=C(O)C(=O)O.O=C([O-])C(=O)O.O=C([O-])C(=O)O [malachite green oxalate]
decrease of neutralizing antibody against B.1.351 vs AAS+RBD group [3]: 4 fold
